LYPLA1 counter: LYPLA1 (human) inhibition in PME1 counter-screen; recombinant LYPLA1, FP-Rh probe fluorescence polarization; inhibition, % at 5.9 µM; 320,000 tested, 0.16% active; AID 2174;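 active = inhibition above the mean of all tested compounds plus 3 SD, set per campaign, cut at about 14% in these data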;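 also: inhibitors block serine hydrolase probe labeling of LYPLA1 so polarization falls; 0% = enzyme with DMSO and 100% = wells lacking LYPLA1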
RBBP9 inhibitor: blocks human serine hydrolase RBBP9; O75884; recombinant RBBP9, FP-Rh probe fluorescence polarization; inhibition, % at 7.94 µM; 220,000 tested, 0.2% active; AID 1515;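 active = inhibition above the campaign mean of all tested compounds plus 3 SD, cut at about 14% in these data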;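 also: plate controls were DMSO wells with RBBP9 for no effect and wells lacking RBBP9 protein for full effect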
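Test system – recombinant human RBBP9 · Input – RBBP9 2.5 µM in dispensing solution, pre-mixing · Medium – Tris buffer pH 8.0, NaCl, Pluronic · Schedule – preincubation 30 min plus labeling 45 min at 25 °C · Measured by – fluorescence polarization · Measure – % inhibition · Controls – DMSO and no-protein wells · Replicates – one well per compound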
LYPLA2 inh: LYPLA2 (human) inhibition in PME1 counter-screen; 320,000 tested, 0.38% active; inhibition, % at 5.9 µM; recombinant LYPLA2, FP-Rh probe fluorescence polarization; AID 2177;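 active = inhibition above the screen-wide mean plus 3 SD, limit set per campaign, cut at about 26% in these data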;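 also: 0% = LYPLA2 with DMSO and 100% = wells lacking LYPLA2 enzyme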
Target sequence (O95372 whole entry, looked up): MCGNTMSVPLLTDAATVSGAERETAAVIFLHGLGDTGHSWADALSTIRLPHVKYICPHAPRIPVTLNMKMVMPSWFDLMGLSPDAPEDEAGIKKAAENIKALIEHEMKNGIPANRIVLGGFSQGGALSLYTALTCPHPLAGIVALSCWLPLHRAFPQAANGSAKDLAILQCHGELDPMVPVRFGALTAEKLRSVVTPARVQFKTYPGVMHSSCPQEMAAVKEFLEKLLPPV
Fam108B inh: counter-screen for RBBP9 inhibitors: inhibitors of mouse Fam108B | recombinant Fam108B, FP-Rh probe fluorescence polarization | inhibition, % at 9.51 µM | 300,000 tested, 0.33% active | AID 1947;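 active = inhibition above the screen mean inhibition plus 3 SD, computed separately per campaign, cut at about 18% in these data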;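 also: inhibitors lower polarization as less probe binds the enzyme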
PME-1 inh: blocks human protein phosphatase methylesterase 1 | Q9Y570 | recombinant PME-1, FP-Rh probe fluorescence polarization | inhibition, % at 5.9 µM | 320,000 tested, 0.53% active | AID 2130;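 active = inhibition above the campaign mean of all compounds plus 3 SD, cut at about 26% in these data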;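 also: competitive labeling of PME-1 active site by serine hydrolase directed probe; 0% = PME-1 with DMSO and 100% = wells lacking PME-1 enzyme; inhibitors block probe labeling so polarization falls and inhibition rises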
Target sequence (Q9Y570 whole entry, looked up): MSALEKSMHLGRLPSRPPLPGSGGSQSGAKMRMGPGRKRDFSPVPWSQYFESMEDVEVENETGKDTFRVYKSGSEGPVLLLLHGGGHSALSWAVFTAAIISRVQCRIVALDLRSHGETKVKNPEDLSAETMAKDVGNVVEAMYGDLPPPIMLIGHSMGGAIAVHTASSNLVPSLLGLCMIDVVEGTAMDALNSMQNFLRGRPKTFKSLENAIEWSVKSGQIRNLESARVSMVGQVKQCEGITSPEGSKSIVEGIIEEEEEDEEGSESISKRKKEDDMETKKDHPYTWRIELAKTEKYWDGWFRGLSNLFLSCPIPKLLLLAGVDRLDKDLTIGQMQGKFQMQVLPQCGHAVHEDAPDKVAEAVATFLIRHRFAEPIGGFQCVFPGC
RBBP9 inh conf: confirmation of human RBBP9 inhibitors; shares compounds with RBBP9 inhibitor; recombinant RBBP9, FP-Rh probe fluorescence polarization; inhibition, % at 7.94 µM; 410 tested, 36% active; AID 1537;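 active = inhibition above the hit cutoff derived for the primary screen, cut at about 15% in these data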;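 also: 0% = RBBP9 with DMSO and 100% = wells lacking RBBP9 protein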
* = called active by the depositor. The list is not random: actives were taken first. Their share in the collection is about 0.99%.

Screening COc1ccc(S(=O)(=O)N(C)c2ccc(C(=O)N3CCN(C)CC3)cc2)cc1 returned LYPLA1 counter -2, LYPLA2 inh 0, Fam108B inh 0 and PME-1 inh 1.
For CCC(C)(CN(C)C)OC(=O)c1ccccc1 (stereo not drawn) the results were LYPLA1 counter 3, LYPLA2 inh 1, Fam108B inh 4 and PME-1 inh 1.
`Cc1cc(NC(=O)OC2CCCCC2)ccc1[N+](=O)[O-]` gave LYPLA1 counter -9, LYPLA2 inh 3, Fam108B inh 7 and PME-1 inh -1.
For CC(=O)C(=Nc1ccc(Cl)cc1Cl)NNc1cccc(Cl)c1 the results were LYPLA1 counter 2, RBBP9 inhibitor 32*, LYPLA2 inh 2, Fam108B inh 9, PME-1 inh 12 and RBBP9 inh conf 0.
For CCCC(CCC)C(=O)Nc1c[nH]c(=O)[nH]c1=O the results were LYPLA1 counter -2, RBBP9 inhibitor 17*, LYPLA2 inh -1, Fam108B inh -3, PME-1 inh -7 and RBBP9 inh conf 6.
Oc1ccc(-c2csc(Nc3ncccn3)n2)cc1O was read as RBBP9 inhibitor 20* and RBBP9 inh conf 40*.
CC/C(=C\C(=O)c1ccncc1)Nc1ccc(O)cc1 was read as LYPLA1 counter 1, RBBP9 inhibitor 47*, LYPLA2 inh 4, Fam108B inh -1, PME-1 inh 5 and RBBP9 inh conf 5.
CN(CCc1ccccc1)C1CCCN(S(=O)(=O)CC(F)(F)F)C1 (stereo not drawn) was read as LYPLA1 counter -1, LYPLA2 inh 1, Fam108B inh 4 and PME-1 inh 2.
For O=C(O)CN1CCN(Cc2ccccc2Cl)C1=O the results were LYPLA1 counter 1, RBBP9 inhibitor 16*, LYPLA2 inh -3, Fam108B inh -1, PME-1 inh -2 and RBBP9 inh conf 2.
Screening Cc1cc(C)cc(-n2c(SC(C)C(=O)NCc3ccc4c(c3)OCO4)nc3ccccc3c2=O)c1 (stereo not drawn) returned LYPLA1 counter -7, RBBP9 inhibitor 21*, LYPLA2 inh -10, Fam108B inh -3, PME-1 inh 4 and RBBP9 inh conf 1.
CC1CCCC(C)N1C(=O)COC(=O)C(Cc1ccccc1)NC(=O)c1cccs1 (stereo not drawn) was read as LYPLA1 counter -1, RBBP9 inhibitor 16*, LYPLA2 inh 2, Fam108B inh -2, PME-1 inh 0 and RBBP9 inh conf 0.
Screening Cc1nc([N+](=O)[O-])c(N2CCOCC2)n1Cc1ccccc1 returned LYPLA1 counter 9, RBBP9 inhibitor -7, LYPLA2 inh -1, Fam108B inh -1 and PME-1 inh -1.
CSc1nnc(CCCCCCCCc2nnc(SC)o2)o1 was read as LYPLA1 counter 1, RBBP9 inhibitor 16*, LYPLA2 inh 10, Fam108B inh -4, PME-1 inh 1 and RBBP9 inh conf 3.
CCOC(=O)c1sc2cc([N+](=O)[O-])cc(SCCO)c2c1N was read as LYPLA1 counter 1, RBBP9 inhibitor -5, LYPLA2 inh 2, Fam108B inh -1 and PME-1 inh -7.
For O=C1CCC(=O)N1c1ccc(-c2nc3sc4c(c3c(=O)o2)CCC4)cc1 the results were LYPLA1 counter -1, RBBP9 inhibitor 15*, LYPLA2 inh 1, Fam108B inh -2, PME-1 inh -7 and RBBP9 inh conf 10.
Screening CN(C)S(=O)(=O)c1cccc(NC(=S)Nc2cccc3cnccc23)c1 returned RBBP9 inhibitor 19* and RBBP9 inh conf 7.
Screening Cc1ccc(Cn2c(C(C)Nc3nc(-c4ccc(Cl)c([N+](=O)[O-])c4)cs3)nc3cc(C(F)(F)F)ccc32)cc1 (stereo not drawn) returned LYPLA1 counter -6, LYPLA2 inh -1, Fam108B inh -6 and PME-1 inh -9.
Screening CCC(NS(=O)(=O)c1ccc(C)cc1)C(=O)Nc1ccc(NC(C)=O)cc1 (stereo not drawn) returned LYPLA1 counter 0, RBBP9 inhibitor 16*, LYPLA2 inh 5, Fam108B inh 0, PME-1 inh 2 and RBBP9 inh conf 7.
Screening C=CCN1C(=O)C(C)NC1=S (stereo not drawn) returned RBBP9 inhibitor 22* and RBBP9 inh conf -1.
`CN(C(=O)c1cc(-c2ccccc2)on1)C1CCCCC1` gave LYPLA1 counter 3, LYPLA2 inh -3, Fam108B inh -2 and PME-1 inh -5.
Screening O=C(c1cc2c(s1)CCCC2)n1cccn1 returned LYPLA1 counter 4, RBBP9 inhibitor 42*, LYPLA2 inh 19, Fam108B inh -5, PME-1 inh 6 and RBBP9 inh conf 11.
Screening CCC1CCCCN1S(=O)(=O)c1ccc(C(=O)N(CCCN(C)C)c2nc3cc4c(cc3s2)OCO4)cc1 (stereo not drawn) returned LYPLA1 counter 1, LYPLA2 inh 0, Fam108B inh 5 and PME-1 inh 6.
`O=C(OCC(=O)N1CCN(C(=O)c2ccco2)CC1)c1ccccc1OCc1ccc(Cl)cc1` gave LYPLA1 counter 2, RBBP9 inhibitor 20*, LYPLA2 inh 8, Fam108B inh -2, PME-1 inh -4 and RBBP9 inh conf -32.
Cc1nn(Cc2c(F)cccc2Cl)c(C)c1NC(=O)C1CC1 was read as LYPLA1 counter 2, RBBP9 inhibitor 4, LYPLA2 inh -6, Fam108B inh 0 and PME-1 inh -6.
`COc1ccc(N(CC(=O)N2CCN(c3ccc(Cl)cc3)CC2)S(=O)(=O)c2c(C)n[nH]c2C)cc1` gave LYPLA1 counter 2, RBBP9 inhibitor -1, LYPLA2 inh 1, Fam108B inh -1 and PME-1 inh 6.
`CCCN(CC#CC(O)(c1ccccc1)c1cccnc1)CCC` (stereo not drawn) gave LYPLA1 counter 2, RBBP9 inhibitor 22*, LYPLA2 inh -4, Fam108B inh -1, PME-1 inh -6 and RBBP9 inh conf 9.
`C/C(=N\NC(=O)Cn1cc([N+](=O)[O-])cn1)c1ccc(O)cc1` gave LYPLA1 counter 3, RBBP9 inhibitor -3, LYPLA2 inh 2, Fam108B inh 0 and PME-1 inh -4.
Screening COCCOC(=O)C1=C(C)NC(=O)N(C(C)=O)C1c1ccc(Cl)cc1 (stereo not drawn) returned LYPLA1 counter -2, RBBP9 inhibitor 15*, LYPLA2 inh 4, Fam108B inh -3, PME-1 inh -1 and RBBP9 inh conf 8.
`C/C(=N\NC(=O)c1cccc(N/N=C(\C)c2ccco2)c1)c1ccco1` gave RBBP9 inhibitor 2.
Screening COC(=O)c1cc(NC(=S)N2CCN(C(=O)C3CCCO3)CC2)cc(C(=O)OC)c1 (stereo not drawn) returned LYPLA1 counter -6, RBBP9 inhibitor 21*, LYPLA2 inh 2, Fam108B inh -4, PME-1 inh -4 and RBBP9 inh conf 3.
`COc1cc(/C=C(\NC(=O)c2ccccc2)C(=O)NC(C(=O)O)c2ccccc2)cc(OC)c1OC` (stereo not drawn) gave LYPLA1 counter -2, LYPLA2 inh 0, Fam108B inh -1 and PME-1 inh -6.
CCCSc1nc(N)c(C#N)c(-c2ccc(C)cc2)c1C#N was read as LYPLA1 counter 1, RBBP9 inhibitor -5, LYPLA2 inh 2, Fam108B inh -3 and PME-1 inh 2.

High-throughput results (PubChem)
